Calls of active or inactive are those of the source. No cut-off for these calls is given here.
Assays:
[1] = molecular target: Sodium-dependent serotonin transporter (Homo sapiens, UniProt P31645); assay: Binding affinity to human SERT
[2] = molecular target: Sodium-dependent noradrenaline transporter (Homo sapiens, UniProt P23975); assay: Binding affinity to human NET
[3] = molecular target: Sodium-dependent dopamine transporter (Homo sapiens, UniProt Q01959); assay: Binding affinity to human DAT
Chain of Sodium-dependent dopamine transporter (Q01959 whole entry): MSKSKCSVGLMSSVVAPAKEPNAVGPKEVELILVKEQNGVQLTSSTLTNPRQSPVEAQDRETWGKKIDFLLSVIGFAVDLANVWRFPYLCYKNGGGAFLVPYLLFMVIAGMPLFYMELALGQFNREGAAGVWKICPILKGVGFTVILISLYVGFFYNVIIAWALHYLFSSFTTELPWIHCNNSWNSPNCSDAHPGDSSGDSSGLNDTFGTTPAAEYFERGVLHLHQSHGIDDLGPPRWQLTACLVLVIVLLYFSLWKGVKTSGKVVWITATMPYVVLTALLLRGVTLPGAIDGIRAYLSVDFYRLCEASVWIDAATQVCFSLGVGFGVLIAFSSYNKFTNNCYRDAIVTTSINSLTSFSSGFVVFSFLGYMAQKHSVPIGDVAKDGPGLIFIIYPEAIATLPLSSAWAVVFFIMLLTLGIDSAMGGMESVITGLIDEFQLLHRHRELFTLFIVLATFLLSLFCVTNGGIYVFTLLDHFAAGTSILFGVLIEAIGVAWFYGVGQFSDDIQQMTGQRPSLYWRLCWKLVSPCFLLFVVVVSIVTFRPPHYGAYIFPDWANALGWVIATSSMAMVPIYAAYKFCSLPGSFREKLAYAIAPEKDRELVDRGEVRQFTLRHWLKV

[4] = molecular target: T1, 5-hydroxytryptamine receptor 1A (Homo sapiens, UniProt P08908); assay: Binding affinity to 5HT1A receptor
T1 sequence (P08908 whole entry): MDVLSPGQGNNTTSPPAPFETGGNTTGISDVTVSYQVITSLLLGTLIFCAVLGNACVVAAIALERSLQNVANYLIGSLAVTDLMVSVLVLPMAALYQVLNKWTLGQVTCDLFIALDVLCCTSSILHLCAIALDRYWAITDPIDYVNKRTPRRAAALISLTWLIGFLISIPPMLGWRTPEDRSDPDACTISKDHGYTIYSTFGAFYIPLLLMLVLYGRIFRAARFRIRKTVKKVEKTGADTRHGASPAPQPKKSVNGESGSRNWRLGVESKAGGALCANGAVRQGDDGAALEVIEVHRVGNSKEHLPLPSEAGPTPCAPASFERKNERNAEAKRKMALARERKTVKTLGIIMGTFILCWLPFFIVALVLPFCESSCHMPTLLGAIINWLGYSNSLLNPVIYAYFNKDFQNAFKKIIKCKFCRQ

[5] = molecular target: 5-hydroxytryptamine receptor 1B (Homo sapiens, UniProt P28222); assay: Binding affinity to 5HT1B receptor
[6] = molecular target: 5-hydroxytryptamine receptor 2A (Homo sapiens, UniProt P28223); assay: Binding affinity to 5HT2A receptor
Chain of 5-hydroxytryptamine receptor 2A (P28223 whole entry): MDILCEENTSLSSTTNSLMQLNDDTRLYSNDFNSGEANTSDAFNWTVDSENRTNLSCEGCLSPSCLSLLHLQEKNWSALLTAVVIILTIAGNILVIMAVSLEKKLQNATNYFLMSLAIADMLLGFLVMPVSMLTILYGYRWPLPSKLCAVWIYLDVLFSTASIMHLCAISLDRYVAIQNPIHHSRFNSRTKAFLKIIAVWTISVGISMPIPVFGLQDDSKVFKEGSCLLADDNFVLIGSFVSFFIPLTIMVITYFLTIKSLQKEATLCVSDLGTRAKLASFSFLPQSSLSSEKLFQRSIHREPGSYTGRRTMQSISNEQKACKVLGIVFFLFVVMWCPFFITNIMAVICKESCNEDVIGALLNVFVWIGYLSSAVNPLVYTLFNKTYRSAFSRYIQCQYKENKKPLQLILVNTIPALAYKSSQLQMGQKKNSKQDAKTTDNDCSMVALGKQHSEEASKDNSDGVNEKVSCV

[7] = molecular target: 5-hydroxytryptamine receptor 2B (Homo sapiens, UniProt P41595); assay: Binding affinity to 5HT2B receptor
Chain of 5-hydroxytryptamine receptor 2B (P41595 whole entry): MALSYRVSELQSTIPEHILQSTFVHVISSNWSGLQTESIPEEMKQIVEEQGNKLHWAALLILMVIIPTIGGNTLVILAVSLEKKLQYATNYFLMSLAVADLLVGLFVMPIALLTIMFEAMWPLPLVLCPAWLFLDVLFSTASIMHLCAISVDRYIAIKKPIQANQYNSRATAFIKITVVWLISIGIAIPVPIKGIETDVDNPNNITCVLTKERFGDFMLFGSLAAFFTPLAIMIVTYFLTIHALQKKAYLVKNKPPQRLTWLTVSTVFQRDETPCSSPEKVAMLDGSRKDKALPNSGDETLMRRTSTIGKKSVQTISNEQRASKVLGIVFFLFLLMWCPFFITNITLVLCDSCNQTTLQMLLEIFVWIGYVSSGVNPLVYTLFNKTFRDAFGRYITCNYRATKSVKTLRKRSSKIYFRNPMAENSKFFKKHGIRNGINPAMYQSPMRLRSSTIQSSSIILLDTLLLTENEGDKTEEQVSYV

[8] = molecular target: T2, 5-hydroxytryptamine receptor 2C (Homo sapiens, UniProt P28335); assay: Binding affinity to 5HT2C receptor
T2 sequence (P28335 whole entry): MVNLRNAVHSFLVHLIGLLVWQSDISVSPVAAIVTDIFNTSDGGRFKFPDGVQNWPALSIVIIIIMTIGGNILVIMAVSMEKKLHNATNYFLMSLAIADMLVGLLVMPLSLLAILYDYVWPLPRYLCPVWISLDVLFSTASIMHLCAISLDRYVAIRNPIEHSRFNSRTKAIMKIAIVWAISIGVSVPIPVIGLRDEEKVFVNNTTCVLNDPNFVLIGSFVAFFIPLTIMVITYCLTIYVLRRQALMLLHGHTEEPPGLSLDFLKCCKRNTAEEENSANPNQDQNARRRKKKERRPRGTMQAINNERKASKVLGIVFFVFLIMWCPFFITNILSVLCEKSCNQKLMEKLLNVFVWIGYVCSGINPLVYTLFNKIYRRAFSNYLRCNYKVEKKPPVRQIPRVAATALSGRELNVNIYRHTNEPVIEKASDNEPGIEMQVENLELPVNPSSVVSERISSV

[9] = molecular target: 5-hydroxytryptamine receptor 4 (Homo sapiens, UniProt Q13639); assay: Binding affinity to 5HT4 receptor
Chain of 5-hydroxytryptamine receptor 4 (Q13639 whole entry): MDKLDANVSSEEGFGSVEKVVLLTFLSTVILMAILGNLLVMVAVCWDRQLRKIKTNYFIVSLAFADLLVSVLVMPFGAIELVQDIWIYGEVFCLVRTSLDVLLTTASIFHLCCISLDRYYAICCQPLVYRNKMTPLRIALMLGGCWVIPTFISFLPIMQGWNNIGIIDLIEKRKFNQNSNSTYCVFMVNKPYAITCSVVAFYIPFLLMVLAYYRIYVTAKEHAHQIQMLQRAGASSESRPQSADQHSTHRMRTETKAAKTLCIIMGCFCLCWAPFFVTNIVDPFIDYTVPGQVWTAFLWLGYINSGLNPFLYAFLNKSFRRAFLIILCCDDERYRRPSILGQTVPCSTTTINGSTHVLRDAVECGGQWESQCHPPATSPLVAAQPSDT

[10] = molecular target: 5-hydroxytryptamine receptor 5A (Homo sapiens, UniProt P47898); assay: Binding affinity to 5HT5A receptor
Chain of 5-hydroxytryptamine receptor 5A (P47898 whole entry): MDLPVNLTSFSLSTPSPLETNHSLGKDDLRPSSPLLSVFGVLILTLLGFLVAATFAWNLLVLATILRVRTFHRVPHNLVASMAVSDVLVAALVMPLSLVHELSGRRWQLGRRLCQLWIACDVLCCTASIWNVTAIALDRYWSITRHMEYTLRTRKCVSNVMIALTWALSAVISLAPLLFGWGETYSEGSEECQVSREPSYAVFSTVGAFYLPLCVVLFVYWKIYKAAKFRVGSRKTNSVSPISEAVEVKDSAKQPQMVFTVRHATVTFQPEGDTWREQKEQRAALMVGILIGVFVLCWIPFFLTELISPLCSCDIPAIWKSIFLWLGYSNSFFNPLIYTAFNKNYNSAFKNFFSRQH

[11] = molecular target: 5-hydroxytryptamine receptor 6 (Homo sapiens, UniProt P50406); assay: Binding affinity to 5HT6 receptor
[12] = molecular target: 5-hydroxytryptamine receptor 7 (Homo sapiens, UniProt P34969); assay: Binding affinity to 5HT7 receptor
Chain of 5-hydroxytryptamine receptor 7 (P34969 whole entry): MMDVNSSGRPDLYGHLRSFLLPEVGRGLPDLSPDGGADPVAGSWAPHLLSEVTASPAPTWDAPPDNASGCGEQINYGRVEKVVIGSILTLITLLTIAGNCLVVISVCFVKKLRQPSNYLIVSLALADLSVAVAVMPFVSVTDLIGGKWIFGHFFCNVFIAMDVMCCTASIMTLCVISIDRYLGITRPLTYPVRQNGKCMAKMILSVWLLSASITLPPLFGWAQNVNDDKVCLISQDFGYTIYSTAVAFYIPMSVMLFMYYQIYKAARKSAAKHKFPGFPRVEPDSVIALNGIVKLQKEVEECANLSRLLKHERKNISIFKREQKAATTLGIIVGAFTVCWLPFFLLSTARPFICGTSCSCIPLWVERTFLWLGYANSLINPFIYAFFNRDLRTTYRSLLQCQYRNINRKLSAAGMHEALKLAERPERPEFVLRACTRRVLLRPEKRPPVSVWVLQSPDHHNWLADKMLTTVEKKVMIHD

[13] = molecular target: D(1A) dopamine receptor (Homo sapiens, UniProt P21728); assay: Binding affinity to dopamine D1
Chain of D(1A) dopamine receptor (P21728 whole entry): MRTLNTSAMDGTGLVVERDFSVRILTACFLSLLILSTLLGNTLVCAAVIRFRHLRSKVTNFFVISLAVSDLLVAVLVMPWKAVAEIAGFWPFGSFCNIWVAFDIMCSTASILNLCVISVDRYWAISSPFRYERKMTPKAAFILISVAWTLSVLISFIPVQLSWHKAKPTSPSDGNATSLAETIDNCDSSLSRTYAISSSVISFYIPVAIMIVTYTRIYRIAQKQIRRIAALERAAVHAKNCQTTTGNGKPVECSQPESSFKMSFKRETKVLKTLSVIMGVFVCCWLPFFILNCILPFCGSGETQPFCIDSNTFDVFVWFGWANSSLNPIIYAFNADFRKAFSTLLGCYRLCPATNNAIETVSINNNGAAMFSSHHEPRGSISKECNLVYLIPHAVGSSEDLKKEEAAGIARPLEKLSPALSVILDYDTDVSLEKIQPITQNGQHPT

[14] = molecular target: D(2) dopamine receptor (Homo sapiens, UniProt P14416); assay: Binding affinity to dopamine D2
Chain of D(2) dopamine receptor (P14416 whole entry): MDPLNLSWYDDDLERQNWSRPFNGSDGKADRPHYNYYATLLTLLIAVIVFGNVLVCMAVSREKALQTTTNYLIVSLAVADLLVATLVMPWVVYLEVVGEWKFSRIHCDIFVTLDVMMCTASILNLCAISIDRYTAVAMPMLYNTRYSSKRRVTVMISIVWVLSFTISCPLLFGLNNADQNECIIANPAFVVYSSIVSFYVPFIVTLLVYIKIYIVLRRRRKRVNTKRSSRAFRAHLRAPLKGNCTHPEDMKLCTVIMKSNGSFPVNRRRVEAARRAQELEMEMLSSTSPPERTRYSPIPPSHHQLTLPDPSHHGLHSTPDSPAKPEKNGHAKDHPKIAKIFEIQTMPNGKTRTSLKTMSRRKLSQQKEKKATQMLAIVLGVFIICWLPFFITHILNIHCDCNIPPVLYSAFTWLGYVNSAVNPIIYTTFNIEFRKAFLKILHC

[15] = tested on: Rattus norvegicus; assay: Increase in extracellular serotonin levels in po dosed rat frontal cortex; type: functional, organism-based
Procedure, shortened: (§1)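 In vivo microdialysis in rat frontal cortex measuring extracellular serotonin. Oral doses were 1 and 3 mg/kg, with a reference SSRI at 5 mg/kg po; an iv arm used 1.0 mg/kg. Change is expressed as percent increase over vehicle-treated controls, with significance tested against vehicle.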

[16] = tested on: Rattus norvegicus; assay: Increase in extracellular serotonin levels in rat frontal cortex at 3 mg/kg, po by microdialysis method relative to untreated control; type: functional; procedure, shortened: as §1
[17] = tested on: Rattus norvegicus; assay: Increase in extracellular serotonin levels in rat frontal cortex at 5 mg/kg, po by microdialysis method relative to untreated control; type: functional, organism-based; set-up: dose 5 mg/kg; procedure, shortened: as §1
[18] = tested on: Brain; assay: Drug concentration in rat brain at 3 mg/kg, po after 2 hrs by microdialysis method; type: ADME, organism-based; set-up: dose 3 mg/kg, route oral; conditions: in vivo
Procedure, shortened: (§2)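 Rats dosed orally at 3 mg/kg as part of the frontal-cortex microdialysis experiments. Drug levels in brain and plasma sampled at 2 h after dosing. Oral bioavailability, Tmax and half-life are reported from the same oral 3 mg/kg dosing in rat.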

[19] = Drug concentration in rat plasma at 3 mg/kg, po after 2 hrs by microdialysis method; type: ADME, organism-based; set-up: dose 3 mg/kg, route oral; procedure, shortened: as §2
[20] = Oral bioavailability in rat plasma at 3 mg/kg by microdialysis method; type: ADME, organism-based; procedure, shortened: as §2
[21] = Tmax in rat at 3 mg/kg, po by microdialysis method; type: ADME, organism-based; set-up: dose 3 mg/kg, route oral; conditions: in vivo; procedure, shortened: as §2
[22] = Half life in rat at 3 mg/kg, po by microdialysis method; type: ADME, organism-based; set-up: dose 3 mg/kg, route oral; conditions: in vivo; procedure, shortened: as §2

Chain of Sodium-dependent serotonin transporter (P31645 whole entry): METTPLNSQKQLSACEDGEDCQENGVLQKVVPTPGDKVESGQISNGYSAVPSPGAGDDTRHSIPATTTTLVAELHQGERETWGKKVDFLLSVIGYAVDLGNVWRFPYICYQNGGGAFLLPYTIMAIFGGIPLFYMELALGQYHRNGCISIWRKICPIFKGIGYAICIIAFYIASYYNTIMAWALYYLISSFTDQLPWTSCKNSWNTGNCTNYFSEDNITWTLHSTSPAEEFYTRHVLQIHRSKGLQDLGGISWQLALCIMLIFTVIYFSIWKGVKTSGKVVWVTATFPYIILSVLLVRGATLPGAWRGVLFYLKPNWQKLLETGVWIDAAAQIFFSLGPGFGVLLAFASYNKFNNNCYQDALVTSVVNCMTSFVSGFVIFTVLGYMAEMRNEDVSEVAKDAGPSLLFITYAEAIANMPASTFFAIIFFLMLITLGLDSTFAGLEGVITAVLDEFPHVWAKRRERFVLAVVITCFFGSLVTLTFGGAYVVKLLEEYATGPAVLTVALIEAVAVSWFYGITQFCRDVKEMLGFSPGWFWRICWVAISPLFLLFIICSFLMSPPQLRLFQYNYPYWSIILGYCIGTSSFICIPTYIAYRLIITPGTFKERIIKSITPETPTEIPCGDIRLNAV
Chain of Sodium-dependent noradrenaline transporter (P23975 whole entry): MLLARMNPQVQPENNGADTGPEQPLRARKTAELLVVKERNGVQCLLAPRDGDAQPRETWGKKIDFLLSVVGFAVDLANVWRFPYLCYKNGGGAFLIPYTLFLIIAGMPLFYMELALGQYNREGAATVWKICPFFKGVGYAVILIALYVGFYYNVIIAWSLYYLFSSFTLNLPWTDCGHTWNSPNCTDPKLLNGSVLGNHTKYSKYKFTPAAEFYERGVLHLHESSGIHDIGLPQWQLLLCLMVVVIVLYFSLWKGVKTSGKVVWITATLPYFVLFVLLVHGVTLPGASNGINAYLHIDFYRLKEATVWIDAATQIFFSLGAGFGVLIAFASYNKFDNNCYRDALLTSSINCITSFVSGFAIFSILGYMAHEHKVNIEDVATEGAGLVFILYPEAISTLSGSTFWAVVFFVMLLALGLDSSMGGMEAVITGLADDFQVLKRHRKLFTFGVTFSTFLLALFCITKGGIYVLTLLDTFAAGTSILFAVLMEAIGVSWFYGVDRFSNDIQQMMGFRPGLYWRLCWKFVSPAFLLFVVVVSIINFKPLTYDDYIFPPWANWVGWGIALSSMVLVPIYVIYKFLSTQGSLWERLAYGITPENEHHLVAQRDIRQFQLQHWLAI

CN(C)C1CCC(c2c[nH]c3cc(Cl)ccc23)C1 (stereo not drawn)
IC50 [1]: 6.5 nM

CN(C)C1CCC(c2c[nH]c3ccc(C#N)cc23)C1 (stereo not drawn)
IC50 [1]: 0.48 nM

CN(C)[C@@H]1CC[C@H](c2c[nH]c3ccc(C#N)cc23)C1
IC50 [1]: 0.22 nM
IC50 [2]: 6900 nM
IC50 [3]: 1300 nM
IC50 [4]: 1300 nM
IC50 [5]: 340 nM
IC50 [6]: 840 nM
IC50 [7]: > 10000 nM
IC50 [8]: > 10000 nM
IC50 [9]: > 30000 nM
IC50 [10]: > 1000 nM
IC50 [11]: 37 nM
IC50 [12]: > 1000 nM
IC50 [13]: 7200 nM
IC50 [14]: > 30000 nM
Activity [15]: Dose-dependent effect
Activity [16]: 150%
Activity [17]: Active
Drug uptake [18]: 1000 nM
concentration at 2 h [19]: 820 nM
bioavailability [20]: 51%
Tmax [21]: 60 min
half-life [22]: 33 min

CN(Cc1ccccc1)C1CCC(c2c[nH]c3ccc(C#N)cc23)C1 (stereo not drawn)
IC50 [1]: 5.3 nM

CN(C)C1CCC(c2c[nH]c3ccc(Br)cc23)C1 (stereo not drawn)
IC50 [1]: 4.3 nM

N#Cc1ccc2[nH]cc(C3CCC(N4CCc5ccccc5C4)C3)c2c1 (stereo not drawn)
IC50 [1]: 6.5 nM

CN(C)C1CCC(c2c[nH]c3c(Cl)cccc23)C1 (stereo not drawn)
IC50 [1]: 1.4 nM

CN(C)[C@H]1CC[C@H](c2c[nH]c3ccc(C#N)cc23)C1
IC50 [1]: 0.97 nM

CCN(C)C1CCC(c2c[nH]c3ccc(F)cc23)C1 (stereo not drawn)
IC50 [1]: 3.7 nM

CCN(C)C1CCC(c2c[nH]c3ccc(C#N)cc23)C1 (stereo not drawn)
IC50 [1]: 1.6 nM

N#Cc1ccc2[nH]cc(C3CCC(N4CCCCC4)C3)c2c1 (stereo not drawn)
IC50 [1]: 65 nM

N#Cc1ccc2[nH]cc(C3CCC(N)C3)c2c1 (stereo not drawn)
IC50 [1]: 32 nM

CN(C)C1CCC(c2c[nH]c3cccc(F)c23)C1 (stereo not drawn)
IC50 [1]: 31 nM

CN(C)C1CCC(c2c[nH]c3ccc(Cl)cc23)C1 (stereo not drawn)
IC50 [1]: 3 nM

CN(C)C1CCC(c2c[nH]c3c(F)cccc23)C1 (stereo not drawn)
IC50 [1]: 3.3 nM

CCNC1CCC(c2c[nH]c3ccc(C#N)cc23)C1 (stereo not drawn)
IC50 [1]: 6.6 nM

CN(C)[C@H]1CC[C@@H](c2c[nH]c3ccc(C#N)cc23)C1
IC50 [1]: 0.38 nM

CN(CCc1ccccc1)C1CCC(c2c[nH]c3ccc(C#N)cc23)C1 (stereo not drawn)
IC50 [1]: 6.2 nM

CN(C)[C@@H]1CC[C@H](c2c[nH]c3ccc(F)cc23)C1 (single isomer, unassigned)
IC50 [1]: 2.4 nM

Fc1ccc2[nH]cc(C3CCC(N4CCCC4)C3)c2c1 (stereo not drawn)
IC50 [1]: 2.9 nM

CCN(CC)C1CCC(c2c[nH]c3ccc(F)cc23)C1 (stereo not drawn)
IC50 [1]: 7.3 nM

N#Cc1ccc2[nH]cc(C3CCC(NCc4ccccc4)C3)c2c1 (stereo not drawn)
IC50 [1]: 15 nM

CN(C)C1CCC(c2c[nH]c3cc(F)ccc23)C1 (stereo not drawn)
IC50 [1]: 5.1 nM

N#Cc1ccc2[nH]cc(C3CCC(N4CCCC4)C3)c2c1 (stereo not drawn)
IC50 [1]: 3 nM

N#Cc1ccc2[nH]cc(C3CCC(N4CCOCC4)C3)c2c1 (stereo not drawn)
IC50 [1]: 110 nM

CN(C)C1CCC(c2c[nH]c3cc(Br)ccc23)C1 (stereo not drawn)
IC50 [1]: 9.6 nM

CN(C)C1CCC(c2c[nH]c3c(Br)cccc23)C1 (stereo not drawn)
IC50 [1]: 1.6 nM

CN(C)[C@@H]1CC[C@@H](c2c[nH]c3ccc(C#N)cc23)C1
IC50 [1]: 1.3 nM

N#Cc1ccc2[nH]cc(C3CCC(NCCc4ccccc4)C3)c2c1 (stereo not drawn)
IC50 [1]: 10 nM

CNC1CCC(c2c[nH]c3ccc(C#N)cc23)C1 (stereo not drawn)
IC50 [1]: 8.5 nM

CN(C)[C@H]1CC[C@H](c2c[nH]c3ccc(F)cc23)C1
IC50 [1]: 5.9 nM

CCN(CC)C1CCC(c2c[nH]c3ccc(C#N)cc23)C1 (stereo not drawn)
IC50 [1]: 6.2 nM

CN(C)[C@@H]1CC[C@@H](c2c[nH]c3ccc(F)cc23)C1
IC50 [1]: 2.8 nM

CCCNC1CCC(c2c[nH]c3ccc(C#N)cc23)C1 (stereo not drawn)
IC50 [1]: 30 nM

CN(C)C1CCC(c2c[nH]c3cccc(Br)c23)C1 (stereo not drawn)
IC50 [1]: 5.3 nM

CN(C)C1CCC(c2c[nH]c3ccc(F)cc23)C1 (stereo not drawn)
IC50 [1]: 1.7 nM

N#Cc1ccc2[nH]cc(C3CCC(N4Cc5ccccc5C4)C3)c2c1 (stereo not drawn)
IC50 [1]: 6.8 nM

— ChEMBL document CHEMBL1275372, “Conformationally restricted homotryptamines. Part 7: 3-cis-(3-aminocyclopentyl)indoles as potent selective serotonin reuptake inhibitors” (J Med Chem, 2010)
